# Reference: ChEMBL document CHEMBL2146377, “Rational design of 4-aryl-1,2,3-triazoles for indoleamine 2,3-dioxygenase 1 inhibition” (J Med Chem, 2012)
# Activity calls are given as the source filed them. The calls are words filed in the database; no cut-off is given here.
# How the values were obtained:
# [1] = biological target: T1, Indoleamine 2,3-dioxygenase 1 (Homo sapiens, UniProt P14902); assay: Inhibition of human IDO1 transfected in HEK293 clone 6 cells by HPLC analysis; type: cell-based
# Target sequence in this assay (P14902 whole entry, looked up): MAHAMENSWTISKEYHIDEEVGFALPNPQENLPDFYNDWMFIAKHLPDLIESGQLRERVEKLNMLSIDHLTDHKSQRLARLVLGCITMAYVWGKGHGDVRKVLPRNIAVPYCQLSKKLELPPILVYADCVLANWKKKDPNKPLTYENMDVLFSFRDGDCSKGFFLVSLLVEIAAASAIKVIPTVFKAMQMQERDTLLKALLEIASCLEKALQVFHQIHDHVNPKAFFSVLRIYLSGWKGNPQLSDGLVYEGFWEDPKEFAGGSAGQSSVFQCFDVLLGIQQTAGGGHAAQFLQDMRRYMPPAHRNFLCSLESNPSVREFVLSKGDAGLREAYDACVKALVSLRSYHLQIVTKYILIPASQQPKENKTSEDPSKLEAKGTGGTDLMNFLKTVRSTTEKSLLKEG
# HepG2 = assay: Cytotoxicity against human HepG2 cells after 24 hrs by MTS-PMS assay; type: functional; details: HepG2, 24 h, read-out: LD50 (the source's name)
# Outline: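 Hep G2 cells (2 × 10⁴ per well) in IMDM with 10% FCS exposed to compound titrated 0.001–100 μM for 24 h at 37 °C; living cells counted by MTS/PMS assay; LD₅₀ reported as mean of at least two independent assays with standard deviation.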
# [2] = biological target: Tryptophan 2,3-dioxygenase (Homo sapiens, UniProt P48775); assay: Inhibition of human TDO transfected in mouse P815B clone 19 cells by HPLC analysis; type: cell-based
# Chain of Tryptophan 2,3-dioxygenase (Homo sapiens, UniProt P48775) (P48775 whole entry): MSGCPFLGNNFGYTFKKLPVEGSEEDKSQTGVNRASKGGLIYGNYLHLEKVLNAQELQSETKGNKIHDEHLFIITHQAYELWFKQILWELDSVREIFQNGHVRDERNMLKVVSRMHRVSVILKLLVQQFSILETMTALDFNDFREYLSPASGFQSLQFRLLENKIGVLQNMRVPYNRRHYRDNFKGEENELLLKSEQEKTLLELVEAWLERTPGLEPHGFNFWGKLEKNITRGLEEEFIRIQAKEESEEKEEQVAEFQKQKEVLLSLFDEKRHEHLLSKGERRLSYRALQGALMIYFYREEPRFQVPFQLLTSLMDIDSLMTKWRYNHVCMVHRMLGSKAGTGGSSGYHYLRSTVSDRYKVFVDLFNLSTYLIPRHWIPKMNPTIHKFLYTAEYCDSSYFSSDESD
# [3] = biological target: Tryptophan 2,3-dioxygenase (Mus musculus, UniProt P48776); assay: Inhibition of mouse TDO in P815 clone 12 cells by HPLC analysis; type: cell-based
# Chain of Tryptophan 2,3-dioxygenase (Mus musculus, UniProt P48776) (P48776 whole entry): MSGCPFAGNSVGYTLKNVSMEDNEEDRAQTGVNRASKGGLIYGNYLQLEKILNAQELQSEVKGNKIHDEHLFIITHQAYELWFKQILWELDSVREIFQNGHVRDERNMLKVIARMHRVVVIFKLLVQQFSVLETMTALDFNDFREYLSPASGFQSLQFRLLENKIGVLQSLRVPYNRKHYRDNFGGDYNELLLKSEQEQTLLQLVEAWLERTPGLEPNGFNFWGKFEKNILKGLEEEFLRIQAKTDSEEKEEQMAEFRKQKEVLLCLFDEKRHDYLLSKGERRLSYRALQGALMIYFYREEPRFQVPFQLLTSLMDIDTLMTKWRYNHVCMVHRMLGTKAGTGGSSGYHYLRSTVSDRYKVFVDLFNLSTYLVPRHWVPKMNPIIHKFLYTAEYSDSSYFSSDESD
# [4] = biological target: T1, Indoleamine 2,3-dioxygenase 1; assay: Inhibition of human recombinant N-terminal His-tagged IDO1 (Ala2 to Gly403) overexpressed in Escherichia coli BL21 at pH 6.5 after 60 mins by HPLC analysis
# Target sequence in this assay (P14902 whole entry): as the sequence (P14902 whole entry, looked up) above
# [5] = biological target: T1, Indoleamine 2,3-dioxygenase 1; assay: Inhibition of human IDO1 transfected in mouse P815B clone-6 cells by HPLC analysis; type: cell-based
# Target sequence in this assay (P14902 whole entry): as the sequence (P14902 whole entry, looked up) above
# [6] = biological target: Indoleamine 2,3-dioxygenase 1 (Mus musculus, UniProt P28776); assay: Inhibition of mouse IDO1 in P815 clone 6 cells by HPLC analysis; type: cell-based
# Chain of Indoleamine 2,3-dioxygenase 1 (Mus musculus, UniProt P28776) (P28776 whole entry): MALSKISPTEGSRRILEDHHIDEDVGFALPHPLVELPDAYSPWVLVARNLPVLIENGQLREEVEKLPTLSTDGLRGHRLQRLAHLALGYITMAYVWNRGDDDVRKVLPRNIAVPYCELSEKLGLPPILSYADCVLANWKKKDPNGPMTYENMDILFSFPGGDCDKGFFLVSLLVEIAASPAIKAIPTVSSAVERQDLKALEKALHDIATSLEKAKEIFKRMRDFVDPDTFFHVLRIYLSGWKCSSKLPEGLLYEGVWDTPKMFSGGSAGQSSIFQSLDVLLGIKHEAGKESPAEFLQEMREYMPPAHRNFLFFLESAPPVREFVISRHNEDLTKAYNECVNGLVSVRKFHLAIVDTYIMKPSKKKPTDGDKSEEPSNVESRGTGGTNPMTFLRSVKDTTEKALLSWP
# Outline: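 Murine mastocytoma P815 stably transfected cells were used: P815-mIDO1 clone 6 for mouse IDO1 and P815B-hIDO1 clone 6 for human IDO1. Cells with inhibitor were incubated at 37 °C until under 50% of tryptophan was consumed, as tracked in control wells by pDMAB absorbance at 480 nm. Supernatant was TCA-precipitated, and tryptophan and kynurenine were quantified by C18 HPLC. Values are the mean of ≥2 independent assays.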
# physchem = details: pH 2
# [7] = biological target: T1, Indoleamine 2,3-dioxygenase 1; details: at 1 mM
# Target sequence in this assay (P14902 whole entry, looked up): as the sequence (P14902 whole entry, looked up) above
SMILES,inhibition [1],CC50 (HepG2) [µM],IC50 [2] [µM],IC50 [3] [µM],IC50 [4] [µM],IC50 [5] [µM],IC50 [6] [µM],pKa (physchem),inhibition [7]
CCc1cccc(-c2c[nH]nn2)c1,Active,> 100,> 100,> 100,13,1.1,0.03,–,–
c1nnn[nH]1 [TETRAZOLE],–,–,–,–,–,–,–,4.79,–
c1cc(-c2ccncc2)ccn1,–,–,–,–,–,–,–,–,inactive
Brc1cc(-c2c[nH]nn2)ccn1,Active,> 100,> 100,> 100,3.3,2.9,0.05,–,–
Cn1nncc1-c1ccccc1,–,–,–,–,–,–,–,–,inactive
Fc1ccc(-c2cnnn2-c2ccccc2)cc1,–,–,–,–,–,–,–,–,inactive
C1=C(c2c[nH]nn2)CCCC1,–,–,–,–,–,–,–,–,inactive
c1ccc2[nH]nnc2c1,–,–,–,–,–,–,–,–,inactive
Nc1ccccc1-c1c[nH]nn1,Active,> 100,> 100,> 100,60,> 100,1.7,–,–
c1c[nH]cn1 [IMIDAZOLE],–,–,–,–,–,–,–,14.5,–
CCCCn1cc(-c2ccccc2)nn1,–,–,–,–,–,–,–,–,inactive
Cc1cccc(-c2c[nH]nn2)c1,Active,> 100,> 100,> 100,22,7,0.12,–,–
c1ccc(-c2nnn[nH]2)cc1,–,–,–,–,–,–,–,4.53,inactive
c1ccc(Cc2c[nH]nn2)cc1,–,–,–,–,–,–,–,–,inactive
Cn1cc(-c2ccccc2)nn1,–,–,–,–,–,–,–,–,inactive
Fc1cc(-c2c[nH]nn2)ccn1,Active,> 100,> 100,> 100,7.4,7,0.12,7.59,–
Clc1ccc(Cl)c(-c2c[nH]nn2)c1,Active,> 100,> 100,> 100,6.4,34,0.15,8.17,–
Nc1nonc1C(=NO)Nc1ccc(F)c(Cl)c1,–,–,70,60,–,–,–,–,–
Nc1nonc1/C(=N/O)Nc1ccc(F)c(Cl)c1,Active,> 100,–,–,–,–,–,–,–

SMILES,inhibition [1],CC50 (HepG2) [µM],IC50 [2] [µM],IC50 [3] [µM],IC50 [4] [µM],IC50 [5] [µM],IC50 [6] [µM],pKa (physchem),inhibition [7]
Oc1ccccc1-c1c[nH]nn1,Active,> 100,> 100,> 100,15,1.7,0.022,–,–
Cc1ccc2[nH]nnc2c1,–,–,–,–,–,–,–,–,inactive
CCCCn1nncc1-c1ccccc1,–,–,–,–,–,–,–,–,inactive
O=Cc1ccccc1-c1c[nH]nn1,–,–,–,–,1300,–,–,–,–
c1cncc(-c2c[nH]nn2)c1,–,–,–,–,1000,–,–,8.14,–
Oc1cccc(-c2c[nH]nn2)c1,Active,> 100,> 100,> 100,310,> 100,1.3,–,–
O=[N+]([O-])c1cccc(-c2c[nH]nn2)c1,Active,> 100,> 100,> 100,15,24,0.11,–,–
NCCc1ccccc1-c1c[nH]nn1,–,–,–,–,–,–,–,–,inactive
Brc1ccccc1-c1c[nH]nn1,–,–,> 100,> 100,6.4,2.6,0.034,–,–
c1ccc(-c2ccncc2)cc1,–,–,–,–,–,–,–,–,inactive
Fc1cccc(-c2c[nH]nn2)c1,Active,> 100,> 100,> 100,47,> 100,1.1,8.38,–
FC(F)(F)c1ccccc1-c1c[nH]nn1,Active,> 100,> 100,> 100,650,> 100,20,–,–
O=C(O)CCc1ccccc1-c1c[nH]nn1,–,–,–,–,–,–,–,–,inactive
c1ccc(-c2cnnn2-c2ccccc2)cc1,–,–,–,–,–,–,–,–,inactive
CCn1nncc1-c1ccccc1,–,–,–,–,–,–,–,–,inactive
c1ccc(SCc2c[nH]nn2)cc1,–,–,–,–,–,–,–,–,inactive
Clc1cccc(-c2c[nH]nn2)c1,Active,> 100,> 100,> 100,1.2,0.62,0.02,8.32,–
c1ccc(-c2ccncn2)cc1,–,–,–,–,–,–,–,–,inactive
